Experimental data as given in ChEMBL document CHEMBL2311473, “Characterization of antimicrobial, cytotoxic, and antiendotoxin properties of short peptides with different hydrophobic amino acids at "a" and "d" positions of a heptad repeat sequence” (J Med Chem, 2013).
In brackets after ≈: the same amount, converted by molar mass. Activity calls are given as the source filed them. The calls are words filed in the database; no cut-off is given here.

How the values were obtained:
[1] = test system: Trichophyton mentagrophytes; assay: Antifungal activity against Trichophyton mentagrophytes after 96 hrs by NCCLS microbroth dilution method; format: functional
In short: (§1)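 Microbroth dilution in MOPS-buffered RPMI 1640 following NCCLS guidelines. Inoculum 1−5 × 10^3 cells/mL, peptide range 50−0.36 (mass/mL). Plates held in a moist chamber at 35 °C and A492 read after 48 h (Candida spp.), 72 h (A. fumigatus, S. schenckii, C. neoformans) or 96 h (T. mentagrophytes). MIC taken as 90% growth inhibition versus growth control.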

RAW264.7 [2] = assay: Antiinflammatory activity in mouse RAW264.7 cells assessed as inhibition of LPS-induced TNFalpha secretion at 1.5 to 4.5 uM after 12 hrs by ELISA; format: functional, cell-based
In short: (§2)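 RAW 264.7 cells treated with LPS alone or LPS plus peptide. TNF-α and IL-6 measured by ELISA in culture supernatant and expressed as percentage inhibition of LPS-induced secretion. Mean of three independent experiments, SD shown.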

RAW264.7 [3] = assay: Antiinflammatory activity in mouse RAW264.7 cells assessed as downregulation of LPS-induced iNOS2 expression at 4.5 uM after 24 hrs by Western blotting analysis; format: functional, cell-based
In short: (§3)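 RAW 264.7 cells (~2 × 10^5) stimulated with LPS 1 μg/mL plus peptide 4.5 μM for 24 h. Cells washed in ice-cold PBS and lysed in Laemmli buffer. SDS-PAGE (8% gel iNOS-2, 12% TNF-α), nitrocellulose transfer, alkaline phosphatase secondary with NBT/BCIP. Band densities normalized to β-actin. LPS-only and untreated cells served as controls.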

Bacillus subtilis = assay: Antibacterial activity against Bacillus subtilis ATCC 6633 after 18 hrs by broth dilution method; format: functional; conditions: ATCC 6633, 18 h
In short: (§4)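 Bacteria grown aerobically at 37 °C in Mueller-Hinton broth to mid-log phase (OD600), diluted to ~10^6 cfu/mL, then mixed 1:1 with 2-fold serial peptide dilutions in water. Incubation ~18 h at 37 °C before MIC read-out (μM).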

Cryptococcus neoformans = assay: Antifungal activity against Cryptococcus neoformans after 72 hrs by NCCLS microbroth dilution method; format: functional; in short: as §1
[4] = Induction of dissipation of diffusion potential in PE/PG lipid vesicles by fluorescence assay; format: physicochemical
In short: (§5)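 SUVs of PC/Chol (8:1 w/w) or PE/PG (7:3 w/w) treated with peptide. Dissipation of diffusion potential taken as percentage fluorescence recovery ~5 min after peptide addition, with valinomycin used for reference levels. Plotted against peptide/lipid molar ratio.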

Lipopolysaccharide (LPS) [5] = assay: Binding affinity to LPS assessed as inhibition of LPS-induced LAL enzyme activation at 18 uM after 30 mins by spectrophotometric analysis
In short: (§6)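 Chromogenic limulus amoebocyte lysate endotoxin kit. Peptide binding to LPS estimated from inhibition of LPS-induced LAL enzyme activation, i.e. reduced substrate colour, and reported as percentage LPS binding.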

RAW264.7 [6] = assay: Antiinflammatory activity in mouse RAW264.7 cells assessed as inhibition of LPS-induced NO production at 3 uM by Griess method; format: functional; parameters: scale not given: the % may be the effect or the level left
In short: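 RAW 264.7 cells plated at 5 × 10^5/well and exposed to LPS (E. coli 0111:B4, 1 μg/mL) together with peptide at varying doses. Cells with and without LPS served as maximum and basal NO controls. Nitrite in the supernatant measured by Griess reagent at 548 nm against a sodium nitrite standard curve, and percent inhibition of NO calculated.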

[7] = Binding affinity to PC/Chol lipid vesicles assessed as increase in helical structure at 36 uM by circular dichroism analysis; format: physicochemical
In short: (§7)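 Peptides (~36 μM) with ~500 μM PC/Chol (8:1 w/w) or PE/PG (7:3 w/w) vesicles. CD spectra 250–190 nm at ~30 °C in 0.2 cm cuvette; 4–6 scans averaged at 20 nm/min, 0.5 nm interval.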

Candida parapsilosis = assay: Antifungal activity against Candida parapsilosis ATCC 22019 after 48 hrs by NCCLS microbroth dilution method; format: functional; conditions: Lodderomyces parapsilosis, ATCC 22019, 48 h; in short: as §1
[8] = Binding affinity to PE/PG lipid vesicles assessed as decrease in decrease in acrylamide-induced tryptophan fluorescence quenching at 1 uM; format: physicochemical
In short: (§8)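 Acrylamide quencher added in aliquots from 3.0 M stock to peptide with PC/Chol (8:1) or PE/PG (7:3) SUVs, peptide/lipid 1:100. Trp excited at 295 nm. Values corrected for dilution and vesicle-blank scatter, then fitted to Stern–Volmer F0/F = 1 + KSV[Q].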

Pseudomonas aeruginosa = assay: Antibacterial activity against Pseudomonas aeruginosa ATCC BAA-427 after 18 hrs by broth dilution method; format: functional; conditions: ATCC BAA-427, 18 h; in short: as §4
Klebsiella pneumoniae = assay: Antibacterial activity against Klebsiella pneumoniae ATCC 27736 after 18 hrs by broth dilution method; format: functional; conditions: ATCC 27736, 18 h; in short: as §4
[9] = Cytotoxicity against human RBC assessed as induction of membrane depolarization at up to 16 uM by DiSC3(5) staining-based fluorescence assay; format: cell-based; conditions: erythrocyte
In short: (§9)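 Membrane potential dye diS-C3-5 preincubated 1 h with hRBC or S. aureus suspensions; I0 is steady-state fluorescence after this incubation. Peptide then added at varying concentrations. Depolarization expressed as percentage fluorescence recovery (Ft) versus peptide concentration.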

[10] = Binding affinity to PE/PG lipid vesicles assessed as induction of large blue shift at 1 uM by fluorescence assay; format: physicochemical
Candida albicans = assay: Antifungal activity against Candida albicans after 48 hrs by NCCLS microbroth dilution method; format: functional; in short: as §1
Lipopolysaccharide (LPS) [11] = assay: Binding affinity to LPS assessed as increase in helical structure at 36 uM by circular dichroism analysis
In short: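 CD spectra of peptides (36 μM) recorded alone and with LPS at 3.8 and 6.25 μM.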

Staphylococcus aureus [12] = assay: Antibacterial activity against Staphylococcus aureus ATCC 9144 after 18 hrs by broth dilution method; format: functional; conditions: ATCC 9144, 18 h; in short: as §4
[13] = Binding affinity to PC/Chol lipid vesicles assessed as decrease in acrylamide-induced tryptophan fluorescence quenching at 1 uM; format: physicochemical; in short: as §8
RAW264.7 [14] = assay: Antiinflammatory activity in mouse RAW264.7 cells assessed as inhibition of LPS-induced IL6 secretion at 1.5 to 4.5 uM after 12 hrs by ELISA; format: functional, cell-based; in short: as §2
[15] = test system: Staphylococcus epidermidis; assay: Antibacterial activity against Staphylococcus epidermidis NRRL B-4268 after 18 hrs by broth dilution method; format: functional; conditions: NRRL B-4268, 18 h; in short: as §4
[16] = Drug uptake in human RBC assessed as membrane localization at 9 uM after 10 to 30 mins by confocal microscopic analysis; format: ADME; conditions: erythrocyte
In short: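 Fresh hRBCs (3% in PBS) incubated with NBD-labeled peptide (~9.0 μM) for 10–30 min at 37 °C. Washed, fixed in 2% paraformaldehyde 10 min, and imaged by confocal microscopy at constant photomultiplier setting.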

Sporothrix schenckii = assay: Antifungal activity against Sporothrix schenckii after 72 hrs by NCCLS microbroth dilution method; format: functional; in short: as §1
[17] = Cytotoxicity against human RBC assessed as hemolysis at 60 uM; format: cell-based, Erythrocyte; conditions: red blood cells (RBC), read-out: Activity
In short: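 hRBCs in PBS exposed to peptide. Hemoglobin release read as supernatant absorbance at 540 nm. Hemolysis % = (Asample − Ablank)/(Atriton − Ablank) × 100, with PBS blank and 0.2% Triton X-100 (final) as 100% reference.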

[18] = Induction of dissipation of diffusion potential in PC/Chol lipid vesicles by fluorescence assay; format: physicochemical; in short: as §5
Staphylococcus aureus [19] = assay: Bactericidal activity against Staphylococcus aureus ATCC 9144 assessed as induction of membrane depolarization at up to 7 uM by DiSC3(5) staining-based fluorescence assay; format: functional, organism-based; in short: as §9
Escherichia coli [20] = assay: Drug uptake in Escherichia coli ATCC 10536 assessed as membrane localization at 3 uM after 30 mins by confocal microscopic analysis; format: ADME, organism-based; conditions: in vivo, 0.5 h
In short: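 E. coli (~10^6 CFU/mL) in LB incubated with fluorescent-labeled peptide (~3.0 μM) for half an hour. Cells centrifuged, washed and imaged by confocal microscopy (DIC and fluorescence).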

Aspergillus fumigatus = assay: Antifungal activity against Aspergillus fumigatus after 72 hrs by NCCLS microbroth dilution method; format: functional; in short: as §1
Escherichia coli [21] = assay: Bactericidal activity against Escherichia coli ATCC 10536 assessed as induction of membrane damage at 5 uM after 30 mins by propidium iodide staining-based flow cytometric analysis; format: functional, organism-based
In short: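 Mid-log E. coli incubated with peptide (~5.0 μM) 30 min at 37 °C with shaking. Cells washed twice in PBS, stained with propidium iodide 30 min at 4 °C, washed and resuspended. 10000 events per sample by flow cytometry, compared with peptide-free control.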

[22] = Binding affinity to PE/PG lipid vesicles assessed as increase in helical structure at 36 uM by circular dichroism analysis; format: physicochemical; in short: as §7
Escherichia coli [23] = assay: Antibacterial activity against Escherichia coli ATCC 10536 after 18 hrs by broth dilution method; format: functional; conditions: ATCC 10536, 18 h; in short: as §4
Lipopolysaccharide (LPS) [24] = assay: Binding affinity to LPS assessed as inhibition of LPS-induced LAL enzyme activation at 4.5 uM after 30 mins by spectrophotometric analysis; in short: as §6
RAW264.7 [25] = assay: Antiinflammatory activity in mouse RAW264.7 cells assessed as downregulation of LPS-induced TNFalpha expression at 4.5 uM after 24 hrs by Western blotting analysis; format: functional, cell-based; in short: as §3
NIH3T3 = assay: Cytotoxicity against mouse 3T3 cells assessed as cell viability up to 25 uM by MTT assay; format: cell-based
In short: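 Murine 3T3 fibroblasts, grown in DMEM/IMDM with 10% FCS at 37 °C, 5% CO2, seeded at 10000 cells/well. Viability after peptide exposure measured by MTT (mitochondrial dehydrogenase) across a dose range.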

[26] = Binding affinity to PC/Chol lipid vesicles assessed as induction of large blue shift at 1 uM by fluorescence assay; format: physicochemical
[27] = Cytotoxicity against human RBC assessed as induction of membrane damage at 25 uM after 5 mins by annexin V-FITC staining-based FACS flow cytometric analysis; format: cell-based; conditions: erythrocyte
In short: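 hRBCs (~3.0 × 10^7 cells/mL) treated with peptide (~25.0 μM) for 5 min at room temperature. Stained with FITC-annexin V and analysed by flow cytometry, 10000 events, compared with untreated control.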

Lipopolysaccharide (LPS) [28] = assay: Binding affinity to FITC-tagged LPS assessed as induction of disintegration up to 40 uM by […]; conditions: in the assay text read “fluorescence dequenching” for “circular dichroism”
In short: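 FITC-LPS (0.5 μg/mL) titrated with increasing peptide concentrations. Disaggregation read as dequenching, i.e. rise in FITC fluorescence, monitored after each addition until emission reached equilibrium.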

Lipopolysaccharide (LPS) [29] = assay: Binding affinity to LPS assessed as inhibition of LPS-induced LAL enzyme activation at 9 uM after 30 mins by spectrophotometric analysis; in short: as §6
Staphylococcus aureus [30] = assay: Antibacterial activity against methicillin-resistant Staphylococcus aureus after 18 hrs by broth dilution method; format: functional; in short: as §4

Structure (SMILES): CC(C)C[C@H](N)C(=O)O [LEUCINE]
- MIC [1]: 1.56 µM (≈ 0.205 µg/mL)
- inhibition (RAW264.7 [2]): Active
- Activity (RAW264.7 [3]): Active
- MIC (Bacillus subtilis): 10.5 µM (≈ 1.38 µg/mL)
- MIC (Cryptococcus neoformans): 6.1 µM (≈ 0.8 µg/mL)
- Activity [4]: Active
- inhibition (Lipopolysaccharide (LPS) [5]): Active
- Activity (RAW264.7 [6]): 90%
- Activity [7]: Active
- MIC (Candida parapsilosis): 3 µM (≈ 0.394 µg/mL)
- Activity [8]: Active
- MIC (Pseudomonas aeruginosa): 11.2 µM (≈ 1.47 µg/mL)
- MIC (Klebsiella pneumoniae): 6.2 µM (≈ 0.813 µg/mL)
- Activity [9]: Toxic
- Activity [10]: Active
- MIC (Candida albicans): 3.1 µM (≈ 0.407 µg/mL)
- Activity (Lipopolysaccharide (LPS) [11]): Active
- MIC (Staphylococcus aureus [12]): 6.25 µM (≈ 0.82 µg/mL)
- Activity [13]: Active
- inhibition (RAW264.7 [14]): Active
- MIC [15]: 12.1 µM (≈ 1.59 µg/mL)
- Drug uptake [16]: Active
- MIC (Sporothrix schenckii): 1.56 µM (≈ 0.205 µg/mL)
- hemolysis at 60 µM [17]: 80%
- Activity [18]: Active
- Activity (Staphylococcus aureus [19]): Active
- Drug uptake (Escherichia coli [20]): Active
- MIC (Aspergillus fumigatus): 3.1 µM (≈ 0.407 µg/mL)
- Activity (Escherichia coli [21]): Active
- Activity [22]: Active
- MIC (Escherichia coli [23]): 6.25 µM (≈ 0.82 µg/mL)
- inhibition (Lipopolysaccharide (LPS) [24]): 72%
- Activity (RAW264.7 [25]): Active
- Activity (NIH3T3): Toxic
- Activity [26]: Active
- Activity [27]: Toxic
- Activity (Lipopolysaccharide (LPS) [28]): Active
- inhibition (Lipopolysaccharide (LPS) [29]): 90%
- MIC (Staphylococcus aureus [30]): 6.25 µM (≈ 0.82 µg/mL)
